Only some compounds are listed: those with a hit (about 3.6% of all), similar ones and a draw of the others.
IMP-1 inh: blocks Pseudomonas aeruginosa IMP-1 metallo-beta-lactamase. purified IMP-1, nitrocefin hydrolysis, epi-absorbance fluorescence. inhibition, % at 5.6 µM. hit rate 0.45% among 290,000;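 active means inhibition above the mean plus 3 SD of all compounds in the same screening run, cut at about 4.5% in these data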;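 further: 0% = IMP-1 with DMSO and 100% = DMSO wells lacking enzyme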
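Material – recombinant IMP-1 enzyme, purified · Amount – IMP-1 0.2 nM before substrate addition · Medium – HEPES buffer pH 7.1 with ZnSO4 and Brij 35 · Timing – 25 °C, 15 min preincubation, 25 min reaction · Measured by – plate fluorescence quenching by hydrolysis product, ex 480/em 530 nm · Read-out – percent enzyme inhibition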
VIM-2 inhibitor: inhibitors of Pseudomonas aeruginosa VIM-2 metallo-beta-lactamase; inhibition, % at 5.6 µM; hit rate 0.89% among 290,000; AID 1527; purified VIM-2, nitrocefin hydrolysis, epi-absorbance fluorescence;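 active means inhibition above the mean of all tested compounds plus 3 SD, cutoff set per screening run, cut at about 7.5% in these data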;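 further: red hydrolysis product quenches plate fluorescence so inhibitors raise well fluorescence; 0% = enzyme with DMSO and 100% = DMSO without enzyme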
PAFAH2 inh: PAFAH2 (human) inhibition | Q99487 | hit rate 0.99% among 340,000 | inhibition, % at 3.39 µM | recombinant PAFAH2, FP-rhodamine activity probe, fluorescence polarization;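 active means inhibition above the mean over all tested compounds plus 3 SD, cut at about 30% in these data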;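 further: inhibitors block probe labeling of enzyme so polarization drops; 0% = enzyme with DMSO and 100% = wells lacking PAFAH2 protein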
PAFAH1B2 FP inh: blocks human PAF acetylhydrolase 1b catalytic subunit 2 | recombinant PAFAH1B2, FP-rhodamine activity probe, fluorescence polarization | hit rate 1.2% among 340,000 | P68402 | inhibition, % at 3.39 µM;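 active means inhibition above the mean of all tested compounds plus 3 SD, cut at about 24% in these data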;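 further: 0% = enzyme with DMSO and 100% = wells lacking PAFAH1B2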
Target sequence (P68402 whole entry, looked up): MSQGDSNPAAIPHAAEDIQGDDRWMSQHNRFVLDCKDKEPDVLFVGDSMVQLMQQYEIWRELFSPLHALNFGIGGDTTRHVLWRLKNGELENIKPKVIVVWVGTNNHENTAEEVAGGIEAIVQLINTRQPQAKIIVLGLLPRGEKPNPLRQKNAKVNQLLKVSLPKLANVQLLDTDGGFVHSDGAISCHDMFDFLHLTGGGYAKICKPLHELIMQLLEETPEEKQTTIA
pPAFAH FP inh: inhibitors of human plasma PAF acetylhydrolase (pPAFAH); Q13093; recombinant pPAFAH, FP-rhodamine probe fluorescence polarization; inhibition, % at 3.39 µM; hit rate 1.5% among 330,000;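 active means inhibition above the mean inhibition across the screen plus 3 SD, cut at about 25% in these data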;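 further: inhibitors block binding of the rhodamine activity-based probe so polarization drops; 0% = enzyme with DMSO and 100% = wells lacking pPAFAH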
Target sequence (Q13093 whole entry, looked up): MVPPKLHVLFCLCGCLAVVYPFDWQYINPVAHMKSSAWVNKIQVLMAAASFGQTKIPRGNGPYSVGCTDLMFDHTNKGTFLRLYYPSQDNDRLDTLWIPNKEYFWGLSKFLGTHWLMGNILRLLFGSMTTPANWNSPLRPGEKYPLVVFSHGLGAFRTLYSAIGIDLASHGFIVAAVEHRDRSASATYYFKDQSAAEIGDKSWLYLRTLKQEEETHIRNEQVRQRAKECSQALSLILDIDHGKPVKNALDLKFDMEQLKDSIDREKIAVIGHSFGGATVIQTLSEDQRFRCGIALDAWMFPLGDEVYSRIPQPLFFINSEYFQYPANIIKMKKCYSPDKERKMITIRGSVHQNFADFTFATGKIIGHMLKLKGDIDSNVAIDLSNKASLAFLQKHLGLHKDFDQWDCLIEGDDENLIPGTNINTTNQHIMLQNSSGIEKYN
PAFAH1B3 FP inh: blocks human PAF acetylhydrolase 1B catalytic subunit 3; Q15102; recombinant PAFAH1B3, FP-rhodamine probe, fluorescence polarization; inhibition, % at 3.39 µM; hit rate 0.28% among 340,000;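 active means inhibition above the screen-wide average of all tested compounds plus 3 SD, cut at about 25% in these data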;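 further: 0% = enzyme with DMSO only and 100% = wells lacking PAFAH1B3 protein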
VIM-2 confirm: VIM-2 inhibition, confirmation assay | shares compounds with IMP-1 inh | inhibition, % at 5.6 µM | purified VIM-2 enzyme, nitrocefin absorbance | AID 1860 | hit rate 73% among 200; in the data active means inhibition above about 8%;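 further: 0% = enzyme with vehicle and 100% = no enzyme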
TEM-1 counter: blocks E. coli TEM-1 beta-lactamase, VIM-2 IMP-1 counter-screen; nitrocefin absorbance inhibition; shares compounds with IMP-1 inh; AID 2184; hit rate 50% among 200; inhibition, % at 5.6 µM; in the data active means inhibition above about 0.66%
IMP-1 confirm: confirmation of P. aeruginosa IMP-1 metallo-beta-lactamase inhibitors; inhibition, % at 5.6 µM; hit rate 60% among 200; shares compounds with IMP-1 inh; purified IMP-1 enzyme, absorbance substrate hydrolysis; in the data active means inhibition above about 4.9%;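 further: 0% = enzyme with vehicle and 100% = vehicle without enzyme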
* hit, by the source's call; x = no result shown.

SMILES | IMP-1 inh | VIM-2 inhibitor | PAFAH2 inh | PAFAH1B2 FP inh | pPAFAH FP inh | PAFAH1B3 FP inh | VIM-2 confirm | TEM-1 counter | IMP-1 confirm
O=C1CSC(=S)N1/N=C/c1cc(Br)c(O)c(Br)c1 | 23* | 13* | -110 | -39 | 7 | -69 | 26* | 3.6* | 37*
Cc1ccc(C(=O)Nc2cccc(C(O)c3ccccc3)c2)cc1 (configuration not stated) | x | x | -4 | 3 | -3 | 5 | x | x | x
CCn1cc(/C=C/c2cc[n+](C)cc2)c2ccccc21 | 13* | 16* | 4 | -3 | -1 | -2 | 14* | 8.0* | 8.3*
Cn1c(=O)c(NCCO)c2c3c(cccc31)C(=O)c1ccccc1-2 | 96* | 90* | 58* | 41* | 95* | 41* | 108* | 158* | 95*
NC(=O)Cn1cnc2c(nnn2-c2ccc(F)cc2)c1=O | -3 | -2 | 6 | 3 | 4 | 2 | x | x | x
CCc1ccc(/C=C2/SC(=S)N(CCC(=O)Nc3cccnc3)C2=O)cc1 | 0 | 0 | -6 | 2 | -2 | -1 | x | x | x
COc1ccccc1CC(NC(C)=O)C(=O)NC1CCN(S(=O)(=O)c2ccccc2)CC1 (configuration not stated) | 1 | -2 | 8 | -2 | x | 6 | x | x | x
CCN(CC)C1=CC2=CC(=C(C#N)C#N)CCC2CC1 (configuration not stated) | 47* | 36* | 6 | -6 | 8 | 12 | 60* | 79* | 58*
Nc1ccc(-c2c3ccc(=O)cc-3oc3cc(O)ccc23)cc1C(=O)O | 51* | 70* | 12 | 14 | 19 | 19 | 59* | 62* | 42*
CN1CCS/C1=C/C=C1\SC(=S)N(CC(=O)O)C1=O | 6.8* | 9.6* | -8 | -5 | 3 | 1 | 8 | -7 | 2
N#CC(C#N)=C1C=C2C=C(N3CCCCC3)CCC2CC1 (configuration not stated) | 58* | 48* | x | x | 13 | x | 62* | 87* | 58*
C=CCOc1ccc(C2C(C(=O)c3cccs3)=C(O)C(=O)N2c2nnc(C)s2)cc1 (configuration not stated) | 13* | 18* | -1 | 4 | -3 | 5 | 2 | 2.6* | 0
CCC[C@@H](O)c1cc2cc(OC)c(OC)cc2c(=O)o1 | x | x | -1 | -4 | -2 | -5 | x | x | x
Cc1nn(CC(=O)NC(C)C(C)C)c(C)c1S(=O)(=O)N1CCCCC1 (configuration not stated) | x | x | 1 | 4 | x | 1 | x | x | x
COc1ccc(NC(=O)C(=O)NCC2CCCN2S(=O)(=O)c2cccs2)cc1 (configuration not stated) | x | x | -3 | 4 | 7 | 10 | x | x | x
c1ccc(Nc2ccccc2Nc2ccccn2)nc1 | 50* | 32* | -6 | 0 | 8 | 1 | 3 | 1.1* | 1
CC(=O)Nc1ccc(S(=O)(=O)N(C)CC(=O)N/N=C/c2ccc(C(=O)O)cc2)cc1 | 2 | 0 | 3 | 4 | -3 | 15 | x | x | x
COc1ccccc1-n1c(SCC(=O)OC(C)C)nc2cccnc21 | 38* | 16* | -5 | 2 | 5 | -5 | 0 | -2 | -1
COc1ccc2c3c(cccc13)C(=O)CC2 | 16* | 17* | 126* | 100* | x | 110* | 1 | 1.7* | -2
Cc1ccc(Cn2c(C(C)Nc3nc(-c4ccc(C)cc4)cs3)nc3cc(Cl)c(Cl)cc32)cc1 (configuration not stated) | 29* | 12* | 0 | 0 | 3 | 10 | 11* | -6 | 25*
Cc1cc(/C=N/NC(N)=S)c(O)c(/C=N/NC(N)=S)c1 | 27* | 26* | 12 | 7 | 4 | 7 | 26* | -2 | 25*
Nc1ccc(C(=O)N/N=C/c2cn(Cc3ccccc3F)c3ccccc23)cc1 | -1 | 2 | -1 | 9 | x | 8 | x | x | x
NS(=O)(=O)c1ccc(NC(=O)c2cccc(N3C(=O)c4ccccc4C3=O)c2)cc1 | 25* | 9.6* | -2 | 4 | 8 | -5 | 3 | -2 | 17*
Nc1ccc2nc3c(=O)n(C4CCCCC4)c(=O)[nH]c3nc2c1 | 24* | 21* | 20 | 6 | 26* | 9 | 23* | 30* | 16*
CC1(C)OC2OC3C(CNCCO)OC(c4ccccc4)OC3C2O1 (configuration not stated) | x | x | 1 | 3 | x | 10 | x | x | x
SMILES | IMP-1 inh | VIM-2 inhibitor | PAFAH2 inh | PAFAH1B2 FP inh | pPAFAH FP inh | PAFAH1B3 FP inh | VIM-2 confirm | TEM-1 counter | IMP-1 confirm
COc1ccc(N(CC(=O)Nc2cccc(C(C)=O)c2)S(=O)(=O)c2ccc(NC(C)=O)cc2)cc1 | 1 | -2 | -12 | 4 | x | -2 | x | x | x
O=C(NC(=S)Nc1nc(-c2ccc(Br)cc2)cs1)c1ccco1 | -2 | -5 | -13 | -3 | -1 | -5 | x | x | x
CC(=O)c1ccc(S(=O)(=O)Nc2ccc(N3CCOCC3)cc2)cc1 | -5 | -4 | 1 | -2 | 3 | 0 | x | x | x
Oc1sc(C=Nc2ccccc2)c2ccccc12 | 15* | 17* | 6 | 14 | 10 | 10 | 23* | 0 | 4
CCCc1cc(C(N)=S)ccn1 | 4.8* | 8 | 1 | 12 | -1 | 11 | 3 | -1 | 0
COc1ccc(C(=O)Nc2ccc(/C(C)=N/NC(=O)c3ccncc3)cc2)cc1 | 32* | 14* | 1 | 8 | 3 | 7 | 12* | -5 | 19*
CCN(CC)c1ccc(C(=O)OCC(=O)Nc2cc3oc4ccccc4c3cc2OC)cc1 | -2 | -1 | 3 | 1 | -7 | -2 | x | x | x
COc1ccc(S(=O)(=O)N2CCOCC2)cc1NC(=O)C1CCCCN1S(=O)(=O)c1ccccc1 (configuration not stated) | x | x | 7 | -1 | x | 9 | x | x | x
O=C(C1CCN(S(=O)(=O)c2ccccc2F)CC1)N1CCCC1 | x | x | 9 | -2 | x | 2 | x | x | x
Cc1cccc(C(=O)NN2C(=O)C3C(c4ccccc4)C=CC(c4ccccc4)C3C2=O)c1 (configuration not stated) | 21* | 7 | -4 | 0 | 2 | -5 | 0 | -5 | 2
CC(C)c1nnc(N2C(=O)C(O)=C(C(=O)c3cccs3)C2c2ccccc2)s1 (configuration not stated) | 7.2* | 17* | -5 | -5 | x | 0 | 0 | 0 | -2
COc1ccc(CCN(C)C(=O)COc2ccc(C(=O)c3ccccc3)cc2)cc1OC | x | x | 6 | 5 | 5 | 3 | x | x | x
CCOC(=O)N1CCN(C(=O)C2CCN(C(=O)c3ccccc3C)CC2)CC1 | x | x | -7 | -5 | x | 4 | x | x | x
Oc1ccc(Cn2ccnc2)c2cccnc12 | 26* | 10* | 4 | 4 | 4 | 12 | 21* | -3 | 44*
CC(=O)N(c1ccc2oc(=O)sc2c1)S(=O)(=O)c1cccs1 | -5 | -1 | 23 | 4 | 2 | 5 | x | x | x
CC1CCCC(C)N1C(=O)Cn1nnc(-c2ccccc2)n1 (configuration not stated) | -1 | 0 | -3 | 5 | 6 | 4 | x | x | x
Cc1c(C(C)CCCO)oc(=O)c2c1Oc1c(C)c(C(C)C[C@H](C)O)oc(=O)c1C2 (some centres not stated) | x | x | 1 | 1 | 1 | -1 | x | x | x
CC(C)N(C(=O)[C@H]1C[C@H](CC(=O)NCCCN(C)C)C(=O)N2CCc3c([nH]c4cc(CCC(=O)N(C)C)ccc34)[C@]12C)C(C)C | x | x | -2 | -1 | 3 | 0 | x | x | x
